Results taken from ChEMBL document CHEMBL2311339, “Identification of GZD824 as an orally bioavailable inhibitor that targets phosphorylated and nonphosphorylated breakpoint cluster region-Abelson (Bcr-Abl) kinase and overcomes clinically acquired mutation-induced resistance against imatinib” (J Med Chem, 2013).
The source made the active and inactive calls. No cut-off for these calls is given here.

Assays:
[1] = Antitumor activity against mouse BA/F3 cells expressing BCR-ABL T315I mutant allografted in SCID mouse assessed as increase in median survival at 10 mg/kg/day, po qd for 10 days; format: functional, BaF3
Procedure, shortened: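 Ba/F3 Bcr-Abl T315I cells stably carrying firefly luciferase, in saline, were injected i.v. into SCID nude mice (2 × 10^6 cells/0.1 mL). Imaging began 5−7 days later: i.p. D-luciferin, halothane anaesthesia, images after 5 min. Mice were randomised by signal and dosed by oral gavage once daily for 10 days (5, 10, 20 mg/kg/day; imatinib 100 mg/kg; vehicle). Luminescence was quantified; survival by Kaplan−Meier with log-rank test.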

BaF3 [2] = assay: Antitumor activity against mouse BA/F3 cells expressing BCR-ABL T315I mutant allografted in SCID mouse assessed as increased survival at 1 to 20 mg/kg/day, po qd for 10 days; format: functional, organism-based
BaF3 [3] = assay: Antitumor activity against mouse BA/F3 cells expressing BCR-ABL T315I mutant allografted in SCID mouse assessed as suppression of cell proliferation at 1 to 20 mg/kg/day, po qd for 10 days; format: functional, organism-based
BaF3 [4] = assay: Antitumor activity against mouse BA/F3 cells expressing BCR-ABL F317L mutant allografted in po dosed SCID mouse assessed as reduction of hepatosplenomegaly administered qd for 14 days; format: functional, organism-based
BaF3 [5] = assay: Antitumor activity against mouse BA/F3 cells expressing BCR-ABL G250E mutant allografted in po dosed SCID mouse assessed as reduction of hepatosplenomegaly administered qd for 14 days; format: functional, organism-based
BaF3 [6] = assay: Antitumor activity against mouse BA/F3 cells expressing BCR-ABL T315I mutant allografted in SCID mouse assessed as inhibition of tumor growth at 5 to 10 mg/kg/day, po qd for 14 days; format: functional, organism-based
Procedure, shortened: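 Ba/F3 cells stably expressing Bcr-Abl (wild type or mutant) were grown in RPMI 1640 with 10% FBS and no IL-3, then suspended in saline (2.5 × 10^7 cells/mL) and given as 0.2 mL s.c. in the right flank. Groups were randomised at 100−200 mm3. Once-daily oral gavage for 14 days in DMSO/Cremophor/ethanol/saline vehicle; reference imatinib 50 or 100 mg/kg/day. Volume L × W²/2 every 2 days; n = 10; t test versus vehicle.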

K562 [7] = assay: Antitumor activity against human K562 cells xenografted in mouse assessed as eradication of tumor at 5 to 10 mg/kg, po qd for 6 days; format: functional, organism-based
[8] = Clearance in rat at 25 mg/kg, po; format: ADME, organism-based; set-up: dose 25 mg/kg, route oral; conditions: in vivo
Procedure, shortened: (§1)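 Bismesylate salt given to rats as a single iv dose of 5 mg/kg or a single oral dose of 25 mg/kg. Plasma drug levels were followed over time to derive the PK parameters. The 12 h and 24 h plasma levels come from the oral 25 mg/kg dose.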

[9] = Tmax in rat at 25 mg/kg, po; format: ADME, organism-based; set-up: dose 25 mg/kg, route oral; conditions: in vivo; procedure, shortened: as §1
[10] = Volume of distribution at steady state in rat at 5 mg/kg, iv; format: ADME, organism-based; set-up: dose 5 mg/kg, route intravenous; conditions: in vivo, read-out: Vdss
Procedure, shortened: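 Test compound given to rats as its bismesylate salt in a single dose, 5 mg/kg iv or 25 mg/kg by mouth. Plasma drug levels were monitored after dosing, and PK parameters including Vss were reported per route.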

[11] = Apparent permeability from basolateral to apical side in human Caco2 cells by LC-MS/MS analysis; format: ADME, cell-based; conditions: Caco-2
[12] = Apparent permeability from apical to basolateral side in human Caco2 cells by LC-MS/MS analysis; format: ADME, cell-based; conditions: Caco-2
Cytochrome P450 3A4 = Cytochrome P450 3A4 (Homo sapiens, UniProt P08684); assay: Inhibition of human recombinant CYP3A4 at 30 uM after 30 mins; format: ADME; conditions: recombinant enzyme, 0.5 h
K562 [13] = assay: Cytotoxicity against imatinib-resistant human K562 cells expressing BCR-ABL Q252H mutant assessed as growth inhibition after 72 hrs by CCK-8 assay; format: functional, cell-based; conditions: K562, 72 h
Procedure, shortened: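 The K562 subline was made imatinib-resistant by 3 months of exposure to imatinib from 0.1 to 5 μM, followed by clonal selection and sequencing to confirm Q252H. Cells were seeded at about 3000 cells/well, treated 24 h later for 72 h, then given CCK-8 for 3 h. Read-out was OD450 − OD650 normalized to vehicle; IC50 is the mean of three experiments.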

[14] = Cytotoxicity against mouse BA/F3 cells expressing BCR-ABL F486S mutant assessed as growth inhibition after 72 hrs by CCK-8 assay; conditions: BaF3, 72 h
[15] = Cytotoxicity against mouse BA/F3 cells expressing BCR-ABL H396R mutant assessed as growth inhibition after 72 hrs by CCK-8 assay; conditions: BaF3, 72 h
[16] = Cytotoxicity against mouse BA/F3 cells expressing BCR-ABL E359V mutant assessed as growth inhibition after 72 hrs by CCK-8 assay; conditions: BaF3, 72 h
[17] = Cytotoxicity against mouse BA/F3 cells expressing BCR-ABL Y253F mutant assessed as growth inhibition after 72 hrs by CCK-8 assay; conditions: BaF3, 72 h
[18] = target: Proto-oncogene tyrosine-protein kinase Src (Homo sapiens) (UniProt P12931); assay: Binding affinity to SRC (unknown origin) at 10 nM after 2 hrs by FRET assay
[19] = target: Mast/stem cell growth factor receptor Kit (Homo sapiens) (UniProt P10721); assay: Binding affinity to KIT (unknown origin) at 10 nM after 2 hrs by FRET assay
[20] = target: Receptor-type tyrosine-protein kinase FLT3 (Homo sapiens) (UniProt P36888); assay: Binding affinity to FLT3 (unknown origin) at 10 nM after 2 hrs by FRET assay
[21] = target: T1, Tyrosine-protein kinase ABL1 (Homo sapiens, UniProt P00519, M351T); assay: Binding affinity to phosphorylated ABL1 M351T mutant (unknown origin) after 1 hr
[22] = target: Tyrosine-protein kinase ABL1 (Homo sapiens, UniProt P00519, F317I); assay: Binding affinity to non phosphorylated ABL1 F317I mutant (unknown origin) after 1 hr
[23] = target: T2, Tyrosine-protein kinase ABL1 (Homo sapiens, UniProt P00519); assay: Binding affinity to non phosphorylated wild type ABL1 (unknown origin) after 1 hr
[24] = target: T1, Tyrosine-protein kinase ABL1; assay: Inhibition of human recombinant ABL1 M351T mutant expressed in insect cells after 30 mins by FRET assay; format: cell-based
[25] = target: Tyrosine-protein kinase ABL1 (Homo sapiens, UniProt P00519, H396P); format: cell-based
[26] = target: Tyrosine-protein kinase ABL1 (Homo sapiens, UniProt P00519, G250E); format: cell-based
[27] = target: Tyrosine-protein kinase ABL1 (Homo sapiens, UniProt P00519, Q252H); format: cell-based
[28] = target: T2, Tyrosine-protein kinase ABL1; assay: Inhibition of human recombinant wild type ABL1 expressed in insect cells after 30 mins by FRET assay; format: cell-based
[29] = Cytotoxicity against mouse BA/F3 cells assessed as growth inhibition after 72 hrs by CCK-8 assay; conditions: BaF3, 72 h
cells = conditions: Mus musculus, BaF3, 72 h

Sequence of Cytochrome P450 3A4 (P08684 whole entry): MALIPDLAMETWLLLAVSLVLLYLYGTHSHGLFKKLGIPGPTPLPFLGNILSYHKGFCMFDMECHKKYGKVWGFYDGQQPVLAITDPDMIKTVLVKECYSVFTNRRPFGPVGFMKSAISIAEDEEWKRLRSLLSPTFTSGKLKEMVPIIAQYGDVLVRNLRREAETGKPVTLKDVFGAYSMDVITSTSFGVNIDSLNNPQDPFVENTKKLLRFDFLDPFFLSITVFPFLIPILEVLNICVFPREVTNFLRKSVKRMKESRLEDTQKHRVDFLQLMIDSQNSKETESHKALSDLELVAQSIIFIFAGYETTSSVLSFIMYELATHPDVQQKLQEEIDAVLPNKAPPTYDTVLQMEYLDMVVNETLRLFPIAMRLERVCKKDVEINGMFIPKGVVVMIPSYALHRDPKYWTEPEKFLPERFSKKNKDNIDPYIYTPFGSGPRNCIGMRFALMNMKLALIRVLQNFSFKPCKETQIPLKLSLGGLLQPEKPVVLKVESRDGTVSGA
Sequence of Mast/stem cell growth factor receptor Kit (Homo sapiens) (P10721 whole entry): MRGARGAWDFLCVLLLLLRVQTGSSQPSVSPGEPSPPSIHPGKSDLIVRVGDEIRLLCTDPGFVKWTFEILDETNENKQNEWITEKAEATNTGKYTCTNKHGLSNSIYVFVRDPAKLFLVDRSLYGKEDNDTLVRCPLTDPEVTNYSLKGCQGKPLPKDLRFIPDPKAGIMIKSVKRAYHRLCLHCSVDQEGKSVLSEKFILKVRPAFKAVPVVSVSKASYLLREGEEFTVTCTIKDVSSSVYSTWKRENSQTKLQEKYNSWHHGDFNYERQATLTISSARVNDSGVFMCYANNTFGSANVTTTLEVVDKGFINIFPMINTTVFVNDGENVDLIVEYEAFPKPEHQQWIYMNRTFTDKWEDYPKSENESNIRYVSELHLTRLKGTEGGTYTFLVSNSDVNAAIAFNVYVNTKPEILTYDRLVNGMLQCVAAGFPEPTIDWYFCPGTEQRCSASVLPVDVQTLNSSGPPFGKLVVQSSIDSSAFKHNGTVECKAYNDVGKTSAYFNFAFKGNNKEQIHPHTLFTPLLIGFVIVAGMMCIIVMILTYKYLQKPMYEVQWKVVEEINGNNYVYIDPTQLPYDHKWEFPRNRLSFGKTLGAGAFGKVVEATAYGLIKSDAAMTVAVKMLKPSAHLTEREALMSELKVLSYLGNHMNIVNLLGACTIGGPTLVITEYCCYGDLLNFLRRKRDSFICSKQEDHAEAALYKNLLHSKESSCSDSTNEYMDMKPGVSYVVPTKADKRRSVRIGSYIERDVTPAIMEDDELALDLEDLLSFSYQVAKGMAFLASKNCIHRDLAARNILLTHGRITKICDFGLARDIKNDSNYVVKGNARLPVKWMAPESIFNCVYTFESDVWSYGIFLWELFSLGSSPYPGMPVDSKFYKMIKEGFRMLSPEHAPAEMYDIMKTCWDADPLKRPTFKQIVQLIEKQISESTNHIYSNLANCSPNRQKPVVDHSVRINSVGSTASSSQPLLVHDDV
Sequence of Proto-oncogene tyrosine-protein kinase Src (Homo sapiens) (P12931 2-536 limits assumed): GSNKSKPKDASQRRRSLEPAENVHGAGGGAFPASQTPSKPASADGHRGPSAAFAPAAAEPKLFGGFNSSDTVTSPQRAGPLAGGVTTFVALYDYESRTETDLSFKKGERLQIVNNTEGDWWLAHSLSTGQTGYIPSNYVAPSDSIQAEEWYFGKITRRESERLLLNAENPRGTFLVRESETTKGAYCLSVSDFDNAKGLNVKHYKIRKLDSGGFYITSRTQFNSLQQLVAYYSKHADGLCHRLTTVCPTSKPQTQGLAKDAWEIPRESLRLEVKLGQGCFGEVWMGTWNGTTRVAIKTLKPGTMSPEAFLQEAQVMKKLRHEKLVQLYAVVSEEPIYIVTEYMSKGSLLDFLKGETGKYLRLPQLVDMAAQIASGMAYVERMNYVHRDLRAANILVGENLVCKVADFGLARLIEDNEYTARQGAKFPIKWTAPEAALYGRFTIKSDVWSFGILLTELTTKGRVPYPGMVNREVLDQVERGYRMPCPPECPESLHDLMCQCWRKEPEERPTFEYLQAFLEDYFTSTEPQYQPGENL
Sequence of Receptor-type tyrosine-protein kinase FLT3 (Homo sapiens) (P36888 whole entry): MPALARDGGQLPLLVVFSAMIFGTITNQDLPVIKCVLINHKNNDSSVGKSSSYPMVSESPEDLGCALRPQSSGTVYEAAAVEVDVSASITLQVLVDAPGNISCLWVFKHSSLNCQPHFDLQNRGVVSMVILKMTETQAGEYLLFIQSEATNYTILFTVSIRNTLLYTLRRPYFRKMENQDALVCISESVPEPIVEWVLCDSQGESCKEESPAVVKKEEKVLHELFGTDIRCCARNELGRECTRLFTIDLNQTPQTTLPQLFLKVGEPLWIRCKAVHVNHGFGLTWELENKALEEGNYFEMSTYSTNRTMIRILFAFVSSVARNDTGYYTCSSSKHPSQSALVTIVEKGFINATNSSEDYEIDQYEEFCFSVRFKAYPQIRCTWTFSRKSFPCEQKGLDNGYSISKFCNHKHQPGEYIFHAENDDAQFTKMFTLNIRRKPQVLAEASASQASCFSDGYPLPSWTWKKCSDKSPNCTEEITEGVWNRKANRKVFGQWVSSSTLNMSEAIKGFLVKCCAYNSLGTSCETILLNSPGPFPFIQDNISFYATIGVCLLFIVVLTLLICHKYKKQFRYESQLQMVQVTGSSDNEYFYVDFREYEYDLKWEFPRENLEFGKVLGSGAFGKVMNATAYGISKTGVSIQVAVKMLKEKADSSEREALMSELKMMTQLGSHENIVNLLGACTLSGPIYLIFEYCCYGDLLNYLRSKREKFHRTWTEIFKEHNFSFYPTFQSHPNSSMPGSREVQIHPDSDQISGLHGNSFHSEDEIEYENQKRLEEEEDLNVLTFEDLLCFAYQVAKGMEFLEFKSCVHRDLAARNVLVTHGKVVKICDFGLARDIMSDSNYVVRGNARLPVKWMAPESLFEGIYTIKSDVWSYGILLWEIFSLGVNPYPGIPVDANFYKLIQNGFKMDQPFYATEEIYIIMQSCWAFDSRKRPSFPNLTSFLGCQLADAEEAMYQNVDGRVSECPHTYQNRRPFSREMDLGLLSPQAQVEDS

In the case of Cc1ccc(C(=O)Nc2ccc(CN3CCN(C)CC3)c(C(F)(F)F)c2)cc1C#Cc1cnc2[nH]ncc2c1 [OLVEREMBATINIB], the Survival [1] is reported as 24.6 days, the Activity (BaF3 [2]) is reported as “Dose-dependent effect” and the Activity (BaF3 [3]) is reported as “Dose-dependent effect”. The Activity (BaF3 [4]) was “Active”, the Activity (BaF3 [5]) was “Active” and the TGI (BaF3 [6]) was “inactive”. For the same compound, the Activity (K562 [7]) was “Active”, the CL/F [8] was 60 mL/min/kg and the Tmax [9] was 4 h. For the same compound, the Vd [10] was 13.7 L/kg, the Papp B→A [11] was 0.28 ×10⁻⁶ cm/s and the Papp A→B [12] was 0.32 ×10⁻⁶ cm/s. The “inhibition (INH)” value (Cytochrome P450 3A4) was “Not Active”, the IC50 (K562 [13]) was 4.5 nM and the IC50 [14] was 1 nM. It also gave an IC50 [15] of 5.5 nM, an IC50 [16] of 2.3 nM and an IC50 [17] of 11 nM. For the same compound, the Activity [18] was “inactive”, the Activity [19] was “inactive” and the Activity [20] was “inactive”. It also gave a Kd [21] of 0.23 nM, a Kd [22] of 1.8 nM and a Kd [23] of 0.32 nM. It also gave an IC50 [24] of 0.29 nM, an IC50 [25] of 0.35 nM and an IC50 [26] of 0.71 nM. For the same compound, the IC50 [27] was 0.15 nM, the IC50 [28] was 0.34 nM and the IC50 [29] was 170 nM. The IC50 (cells) was 7.1 nM.
